The test system of one data set is CCRF-CEM. As to the kind of experiment: In vitro growth-inhibition assay utilizing CCRF-CEM cells, a lymphoblastic leukemic line of human origin. Particulars: read-out: ID50 (the source's name). The data set is classed as functional. The method, boiled down: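 Human CCRF-CEM lymphoblastic leukemia cells in continuous suspension culture, exposed continuously to drug for 48 h. ID₅₀ is the concentration giving 50% reduction in growth versus untreated control cultures.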

Data set [1] is described as follows: T 1/2 value indicates the time required for the initial concentration of compound to be reduced by 50%,. The class given is ADME. In short, it runs like this:
(§1)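 Drug incubated at 37 °C in pH 7.0 carbonate buffer containing 1% unfractionated mouse serum, pooled from 10 animals and stored at -70 °C. Loss of parent compound followed by HPLC; T1/2 is time for the initial concentration to fall by 50% through thio ester deacylation.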

A short description of data set [2]: (§2) Compound was tested in vitro for ability to bind with double helical calf thymus DNA was determined spectrophotometrically at 480 nmby spectral shift method and the value expressed as the ratio A/Ao. In short, it runs like this: (§3)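 Calf thymus double-helical DNA in pH 7.0 Tris buffer, drug/DNA molar ratio 0.1. Absorbance at 480 nm measured for drug alone (A₀) and after mixing with DNA (A), reported as A/A₀ (spectral shift method).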

Another data set relates to P388. As to the kind of experiment: (§4) Compound was evaluated in vivo for antitumor activity utilizing the murine P388 leukemia system in B6D2F1 male mice. The class given is functional, Mus musculus. In short, it runs like this: (§5)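 B6D2F1 male mice were inoculated ip on day 0 with 10⁶ P388 leukemia cells. Drug was given ip once daily on days 1–4, broadly following standard NCI protocols. Activity was read as percent increase in life span relative to untreated controls, reported at the highest nontoxic dose. The experiment was terminated on day 60.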

Another data set concerns Nucleic Acid. The description is as §2. The class given is nucleic-acid assay. Particulars: Bos taurus. In short, it runs like this:
as §3

Data set [3] concerns Mus musculus. The data set is described as §4. The data set is classed as functional. The method, boiled down: as §5
The test system of data set [4] is Mus musculus. As to the kind of experiment: Compound was evaluated in vivo for antitumor activity utilizing the murine P388 leukemia system in B6D2F1 male mice; Curative. The class given is functional, organism-based. The method, boiled down: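 Murine P388 leukemia in B6D2F1 male mice; 10⁶ tumor cells inoculated ip on day 0; drug given ip once daily on days 1–4, largely per standard NCI protocols. Outcome is percent increase in life span versus untreated controls, at highest nontoxic dose; experiment ended day 60.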

Data set [5] can be described thus: Time for esterases in unfractionated mouse serum to reduce the concentration due to thio ester deacylation. The class given is ADME. The method, boiled down:
as §1

Data set [6] can be described thus: Time for esterases in unfractionated mouse serum to reduce the concentration due to thio ester deacylation; 10 % hydrolysis at 60 mins. The data set is classed as ADME. In short, it runs like this:
as §1

Molecules are shown by their SMILES. pIC50: −log10 of the molar value.

Turning to `CCC(=O)SCC(=O)[C@]1(O)Cc2c(O)c3c(c(O)c2[C@@H](OC2CC(NC(=O)C(F)(F)F)C(O)C(C)O2)C1)C(=O)c1c(OC)cccc1C3=O` (stereo partly specified), the pIC50 in the data set with CCRF-CEM was 5.55. Moreover, the half-life in data set [1] came out at 80 min. The Ratio in data set [2] came out at 0.99.

`COc1cccc2c1C(=O)c1c(O)c3c(c(O)c1C2=O)C[C@@](O)(C(=O)CO)C[C@@H]3O[C@H]1C[C@H](N)[C@H](O)[C@H](C)O1` [DOXORUBICIN]: the Optimal dose in the data set on P388 is 3 mg/kg. The Ratio with Nucleic Acid is 0.96. The pIC50 in the data set on CCRF-CEM was 7.22. The ILS with Mus musculus [3] is given as 157%.

On to `CCCCC(=O)OCC(=O)[C@]1(O)Cc2c(O)c3c(c(O)c2[C@@H](OC2CC(NC(=O)C(F)(F)F)C(O)C(C)O2)C1)C(=O)c1c(OC)cccc1C3=O` (stereo partly specified), for which, in the data set with Mus musculus [4], the ILS entry is given as “Curative”. This compound registered an Optimal dose in the data set with P388 of 50 mg/kg. The Ratio with Nucleic Acid amounted to 0.6. The pIC50 with CCRF-CEM is 6.62. The same compound returned a half-life in data set [5] of 10 min.

Regarding `COc1cccc2c1C(=O)c1c(O)c3c(c(O)c1C2=O)C[C@@](O)(C(=O)CSC(=O)c1ccccc1)C[C@@H]3OC1CC(NC(=O)C(F)(F)F)C(O)C(C)O1` (stereo partly specified), the Ratio with Nucleic Acid stood at 0.98. In addition, in the data set with CCRF-CEM, the pIC50 was 5.42. In data set [6], this compound displayed a half-life above 60 min.

On to `COc1cccc2c1C(=O)c1c(O)c3c(c(O)c1C2=O)C[C@@](O)(C(=O)CSC(C)=O)C[C@@H]3OC1CC(N)C(O)C(C)O1` (stereo partly specified), for which, in the data set with P388, the Optimal dose was 25 mg/kg. In addition, the Ratio in the data set on Nucleic Acid was 0.61. Besides, the pIC50 in the data set on CCRF-CEM is 6.05. The ILS in the data set on Mus musculus [3] is on record as 220%. In data set [5], the half-life worked out at 6 min.

As for `COc1cccc2c1C(=O)c1c(O)c3c(c(O)c1C2=O)C[C@@](O)(C(=O)CSC(C)=O)C[C@@H]3OC1CC(NC(=O)C(F)(F)F)C(O)C(C)O1` (stereo partly specified), the pIC50 in the data set with CCRF-CEM is below 5.30. Also, the half-life in [5] was 18 min.

For `COc1cccc2c1C(=O)c1c(O)c3c(c(O)c1C2=O)C[C@@](O)(C(=O)CSC(=O)c1ccccc1)C[C@@H]3OC1CC(N)C(O)C(C)O1` (stereo partly specified), in the data set with P388, the Optimal dose worked out at 10 mg/kg. In the data set with Nucleic Acid, the Ratio is 0.65. Also, in the data set on CCRF-CEM, the pIC50 was 5.64. In addition, in the data set on Mus musculus [3], the ILS is on record as 140%. In addition, the half-life in data set [5] worked out at 8 min.

`CCCC(=O)SCC(=O)[C@]1(O)Cc2c(O)c3c(c(O)c2[C@@H](OC2CC(N)C(O)C(C)O2)C1)C(=O)c1c(OC)cccc1C3=O` (stereo partly specified) registered an Optimal dose with P388 of 10 mg/kg. Also, the Ratio in the data set with Nucleic Acid turned out to be 0.63. For the same compound, in the data set with CCRF-CEM, the pIC50 was 6.25. In addition, the ILS with Mus musculus [3] came to 90%. Also, in data set [5], the half-life stood at 10 min.

As to `CCCC(=O)SCC(=O)[C@]1(O)Cc2c(O)c3c(c(O)c2[C@@H](OC2CC(NC(=O)C(F)(F)F)C(O)C(C)O2)C1)C(=O)c1c(OC)cccc1C3=O` (stereo partly specified), the pIC50 with CCRF-CEM was below 5.30. The same compound displayed a half-life in [5] of 42 min.

`CCCCC(=O)SCC(=O)[C@]1(O)Cc2c(O)c3c(c(O)c2[C@@H](OC2CC(N)C(O)C(C)O2)C1)C(=O)c1c(OC)cccc1C3=O` (stereo partly specified): in the data set with P388, the Optimal dose turned out to be 10 mg/kg. The Ratio in the data set on Nucleic Acid amounted to 0.65. For the same compound, in the data set with CCRF-CEM, the pIC50 is 6.35. In addition, in the data set on Mus musculus [3], the ILS was determined as 130%. In [5], this compound returned a half-life of 8 min.

Compound `CCC(=O)SCC(=O)[C@]1(O)Cc2c(O)c3c(c(O)c2[C@@H](OC2CC(N)C(O)C(C)O2)C1)C(=O)c1c(OC)cccc1C3=O` (stereo partly specified) gave an Optimal dose in the data set on P388 of 20 mg/kg. The Ratio in the data set with Nucleic Acid is 0.61. Further, in the data set with CCRF-CEM, the pIC50 is 6.14. In the data set with Mus musculus [3], this compound had an ILS of 80%. Further, in [5], the half-life amounted to 5 min.

For `CCCCC(=O)SCC(=O)[C@]1(O)Cc2c(O)c3c(c(O)c2[C@@H](OC2CC(NC(=O)C(F)(F)F)C(O)C(C)O2)C1)C(=O)c1c(OC)cccc1C3=O` (stereo partly specified), the pIC50 with CCRF-CEM was below 5.30. In addition, the half-life in data set [5] stood at 22 min.

The term half-life denotes the time needed for the level to fall by half in the phase considered. As usually defined, the ILS is how much longer treated animals lived than controls. A lower ILS goes with little gain in survival.

For the origin of these results see ChEMBL document CHEMBL1123530, “Adriamycin analogues. Preparation and biological evaluation of some thio ester analogues of adriamycin and N-(trifluoroacetyl)adriamycin 14-valerate” (J Med Chem, 1986).
